Source: ChEMBL document CHEMBL4152197, “Proteolysis Targeting Chimeras (PROTACs) of Anaplastic Lymphoma Kinase (ALK)” (Eur J Med Chem, 2018)
The source made the active and inactive calls. The calls are words filed in the database; no cut-off is given here.

What was measured:
[1] = target: T1, ALK tyrosine kinase receptor (Homo sapiens, UniProt Q9UM73); experiment: Inhibition of ALK autophosphorylation at Y1507 residue in human SU-DHL1 cells after 16 hrs by Western blot analysis; type: cell-based
In short: (§1)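 SU-DHL-1 or NCI-H2228 cells, grown in RPMI-1640 with 10% FBS at 37 °C under 5% CO₂, were exposed to DMSO or serial dilutions of compound (up to 100 nM) for 16 h. Cells were lysed in Laemmli buffer and run on SDS-PAGE/PVDF immunoblots probed for ALK, p-ALK Y1507, STAT3, p-STAT3 Y705 and GAPDH. Band levels were normalized to GAPDH. DC50 was taken from a variable-slope fit, triplicate independent experiments, mean ± SEM.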

[2] = target: T1, ALK tyrosine kinase receptor; experiment: Inhibition of ALK autophosphorylation at Y1507 residue in human NCI-H2228 cells after 16 hrs by Western blot analysis; type: cell-based; in short: as §1
[3] = target: T2, Protein cereblon/ALK tyrosine kinase receptor/Echinoderm microtubule-associated protein-like 4 (Homo sapiens) (UniProt Q9UM73+Q9HC35+Q96SW2); experiment: Induction of CRL4/CRBN ubiquitin ligase-mediated EML4-ALK fusion protein degradation in human NCI-H2228 cells assessed as reduction in STAT3 phosphorylation at Y705 residue after 16 hrs by Western blot analysis; type: cell-based; in short: as §1
[4] = target: T3, Protein cereblon/ALK tyrosine kinase receptor/Nucleophosmin (Homo sapiens) (UniProt Q9UM73+P06748+Q96SW2); experiment: Induction of CRL4/CRBN ubiquitin ligase-mediated NPM-ALK fusion protein degradation in human SU-DHL1 cells assessed as reduction in NPM-ALK fusion protein levels at 100 nM after 16 hrs by Western blot analysis; type: cell-based; parameters: scale not given: the % may be the effect or the level left; in short: as §1
[5] = target: T1, ALK tyrosine kinase receptor; experiment: Inhibition of ALK autophosphorylation at Y1507 residue in human SU-DHL1 cells at 100 nM after 16 hrs by Western blot analysis; type: cell-based; in short: as §1
[6] = target: T1, ALK tyrosine kinase receptor; experiment: Inhibition of ALK in human SU-DHL1 cells assessed as reduction in STAT3 phosphorylation at Y705 residue at 100 nM after 16 hrs by Western blot analysis; type: cell-based; in short: as §1
SU-DHL-1 [7] = experiment: Toxicity against human SU-DHL1 cells assessed as cell death over 100 nM after 3 days by luminescence-based CellTiter-Glo assay; conditions: su-dhl-1, 72 h
[8] = target: T2, Protein cereblon/ALK tyrosine kinase receptor/Echinoderm microtubule-associated protein-like 4 (Homo sapiens); experiment: Induction of CRL4/CRBN ubiquitin ligase-mediated EML4-ALK fusion protein degradation in human NCI-H2228 cells assessed as reduction in EML4-ALK fusion protein levels at 60 nM after 8 to 24 hrs hrs by Western blot analysis; type: cell-based
In short: (§2)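 Time course by immunoblot. SU-DHL-1 (30 nM) or NCI-H2228 (60 nM) cells in RPMI-1640 with 10% FBS were held at a fixed degrader concentration and harvested over time up to 24 h. Lysates in Laemmli buffer were blotted for ALK fusion protein, p-ALK Y1507 and p-STAT3 Y705, with GAPDH as the loading reference.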

[9] = target: T2, Protein cereblon/ALK tyrosine kinase receptor/Echinoderm microtubule-associated protein-like 4 (Homo sapiens); experiment: Induction of CRL4/CRBN ubiquitin ligase-mediated EML4-ALK fusion protein degradation assessed as inhibition of ALK autophosphorylation at Y1507 residue in human NCI-H2228 cells at 60 nM after 8 to 24 hrs by Western blot analysis; type: cell-based; in short: as §2
[10] = target: T3, Protein cereblon/ALK tyrosine kinase receptor/Nucleophosmin (Homo sapiens); experiment: Induction of CRL4/CRBN ubiquitin ligase-mediated NPM-ALK fusion protein degradation in human SU-DHL1 cells pretreated with MLN4924 for 2 hrs followed by compound addition at 100 nM and measured after 6 hrs by Western blot analysis; type: cell-based
[11] = target: T3, Protein cereblon/ALK tyrosine kinase receptor/Nucleophosmin (Homo sapiens); experiment: Induction of CRL4/CRBN ubiquitin ligase-mediated NPM-ALK fusion protein degradation in human SU-DHL1 cells pretreated with MG-132 for 2 hrs followed by compound addition at 100 nM and measured after 6 hrs by Western blot analysis; type: cell-based
[12] = target: T3, Protein cereblon/ALK tyrosine kinase receptor/Nucleophosmin (Homo sapiens); experiment: Induction of CRL4/CRBN ubiquitin ligase-mediated NPM-ALK fusion protein degradation in human SU-DHL1 cells pretreated with pomalidomide for 2 hrs followed by compound addition at 100 nM and measured after 6 hrs by Western blot analysis; type: cell-based
[13] = target: T1, ALK tyrosine kinase receptor; experiment: Inhibition of ALK autophosphorylation at Y1507 residue in human SU-DHL1 cells pretreated with MG-132 for 2 hrs followed by compound addition at 100 nM and measured after 6 hrs by Western blot analysis; type: cell-based
[14] = target: T1, ALK tyrosine kinase receptor; experiment: Inhibition of ALK autophosphorylation at Y1507 residue in human SU-DHL1 cells pretreated with MLN4924 for 2 hrs followed by compound addition at 100 nM and measured after 6 hrs by Western blot analysis; type: cell-based
[15] = target: T1, ALK tyrosine kinase receptor; experiment: Inhibition of ALK autophosphorylation at Y1507 residue in human SU-DHL1 cells pretreated with pomalidomide for 2 hrs followed by compound addition at 100 nM and measured after 6 hrs by Western blot analysis; type: cell-based
[16] = target: T3, Protein cereblon/ALK tyrosine kinase receptor/Nucleophosmin (Homo sapiens); experiment: Induction of CRL4/CRBN ubiquitin ligase-mediated NPM-ALK fusion protein degradation in human SU-DHL1 cells pretreated with ceritinib for 2 hrs followed by compound addition at 100 nM and measured after 6 hrs by Western blot analysis; type: cell-based
[17] = target: T3, Protein cereblon/ALK tyrosine kinase receptor/Nucleophosmin (Homo sapiens); experiment: Induction of CRL4/CRBN ubiquitin ligase-mediated NPM-ALK fusion protein degradation in human SU-DHL1 cells pretreated at 100 nM for 2 hrs followed by compound washout and measured after 8 hrs by Western blot analysis; type: cell-based
In short: (§3)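 Washout in SU-DHL-1 cells: DMSO or 100 nM compound for 2 h, then a PBS wash and incubation in fresh medium for the indicated times. Lysates were immunoblotted for NPM-ALK, p-ALK Y1507 and p-STAT3 Y705, with GAPDH as the reference.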

[18] = target: T3, Protein cereblon/ALK tyrosine kinase receptor/Nucleophosmin (Homo sapiens); experiment: Induction of CRL4/CRBN ubiquitin ligase-mediated NPM-ALK fusion protein degradation in human SU-DHL1 cells assessed as inhibition of ALK autophosphorylation at Y1507 residue pretreated at 100 nM for 2 hrs followed by compound washout and measured after 8 hrs by Western blot analysis; type: cell-based; in short: as §3
[19] = target: T3, Protein cereblon/ALK tyrosine kinase receptor/Nucleophosmin (Homo sapiens); experiment: Induction of CRL4/CRBN ubiquitin ligase-mediated NPM-ALK fusion protein degradation in human SU-DHL1 cells assessed as reduction in STAT3 phosphorylation at Y705 residue pretreated at 100 nM for 2 hrs followed by compound washout and measured after 8 hrs by Western blot analysis; type: cell-based; in short: as §3
NCI-H2228 = experiment: Growth inhibition of human NCI-H2228 cells after 3 days by luminescence-based CellTiter-Glo assay; type: functional, cell-based; conditions: for IC50: NCI-H2228, 72 h
[20] = target: T2, Protein cereblon/ALK tyrosine kinase receptor/Echinoderm microtubule-associated protein-like 4 (Homo sapiens); experiment: Induction of CRL4/CRBN ubiquitin ligase-mediated EML4-ALK fusion protein degradation in human NCI-H2228 cells assessed as reduction in STAT3 phosphorylation at Y705 residue at 60 nM after 8 to 24 hrs by Western blot analysis; type: cell-based; in short: as §2
Mus musculus = experiment: Toxicity in Swiss Albino mouse assessed as drug tolerability at 50 mg/kg, ip; type: organism-based; conditions: in vivo
In short: (§4)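 Male Swiss Albino mice received a single 50 mg/kg intraperitoneal dose, with clinical signs monitored. Plasma was sampled at 30 min, 1, 2, 4, 8 and 12 h post dose. Values are the average of 3 animals ± SD.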

[21] = Plasma concentration in Swiss Albino mouse at 50 mg/kg, ip after 2 hrs; type: ADME, organism-based; in short: as §4
[22] = Plasma concentration in Swiss Albino mouse at 50 mg/kg, ip after 12 hrs; type: ADME, organism-based; in short: as §4
[23] = target: T1, ALK tyrosine kinase receptor; experiment: Binding affinity to wild-type human partial length ALK (I1088 to E1409 residues) expressed in mammalian expression system by KINOMEscan assay
SU-DHL-1 [24] = experiment: Growth inhibition of human SU-DHL1 cells after 3 days by luminescence-based CellTiter-Glo assay; type: functional, cell-based

SMILES | inhibition [1] | inhibition [2] | Activity [3] | Activity [4] [%] | inhibition [5] [%] | inhibition [6] [%] | Activity (SU-DHL-1 [7]) | Activity [8] | Activity [9] | Activity [10] | Activity [11] | Activity [12] | inhibition [13] | inhibition [14] | inhibition [15] | Activity [16] | Activity [17] | Activity [18] | Activity [19] | IC50 (NCI-H2228) [µM] | further results
Cc1cc(Nc2ncc(Cl)c(Nc3ccccc3S(=O)(=O)C(C)C)n2)c(OC(C)C)cc1C1CCN(CC(=O)NCCOCCOCCOCCOCCOCCNc2cccc3c2C(=O)N(C2CCC(=O)NC2=O)C3=O)CC1 (configuration not stated) | Dose-dependent effect | Dose-dependent effect | Dose-dependent effect | > 90 | > 90 | > 90 | Toxic | Active | Active | inactive | inactive | inactive | Active | Active | Active | Active | inactive | inactive | inactive | 0.046 | Activity [20]: Active
Cc1cc(Nc2ncc(Cl)c(Nc3ccccc3S(=O)(=O)C(C)C)n2)c(OC(C)C)cc1C1CCN(CC(=O)NCCNc2cccc3c2C(=O)N(C2CCC(=O)NC2=O)C3=O)CC1 (configuration not stated) | Dose-dependent effect | Dose-dependent effect | Dose-dependent effect | > 90 | > 90 | > 90 | Toxic | Active | Active | inactive | inactive | inactive | Active | Active | Active | Active | inactive | inactive | inactive | 0.033 | Activity (Mus musculus): Non-Toxic; concentration at 2 h [21]: 3000 nM; concentration at 12 h [22]: 340 nM; Activity [20]: Active
Cc1cc(Nc2ncc(Cl)c(Nc3ccccc3S(=O)(=O)C(C)C)n2)c(OC(C)C)cc1C1CCNCC1 [CERITINIB] | – | – | – | – | – | – | Toxic | – | – | – | – | – | – | – | – | – | – | – | – | – | –
Cc1cc(Nc2ncc(Cl)c(Nc3ccccc3S(=O)(=O)C(C)C)n2)c(OC(C)C)cc1C1CCN(CC(=O)NCCNc2cccc3c2C(=O)N(C2CCC(=O)N(C)C2=O)C3=O)CC1 (configuration not stated) | – | – | – | – | – | – | – | – | – | – | – | – | – | – | – | – | – | – | – | – | Kd [23]: 0.078 µM; growth inhibition (GI) (SU-DHL-1 [24]): inactive; growth inhibition (GI) (NCI-H2228): inactive
Cc1cc(Nc2ncc(Cl)c(Nc3ccccc3S(=O)(=O)C(C)C)n2)c(OC(C)C)cc1C1CCN(CC(=O)NCCOCCOCCOCCOCCOCCNc2cccc3c2C(=O)N(C2CCC(=O)N(C)C2=O)C3=O)CC1 (configuration not stated) | – | – | – | – | – | – | – | – | – | – | – | – | – | – | – | – | – | – | – | – | Kd [23]: 0.054 µM; growth inhibition (GI) (SU-DHL-1 [24]): inactive; growth inhibition (GI) (NCI-H2228): inactive
